Drawing on ChEMBL document CHEMBL3297718, “Ultrasound-assisted one-pot four-component synthesis of novel 2-amino-3-cyanopyridine derivatives bearing 5-imidazopyrazole scaffold and their biological broadcast” (Eur J Med Chem, 2014), this text covers MIC, inhibition and Activity for eleven compounds.

In brackets after ≈: the same amount, converted by molar mass.

The subject of series [1] is Vibrio cholerae. Briefly: Antimicrobial activity against Vibrio cholerae MTCC 3906 by broth microdilution method. In kind it is functional.
The subject of series [2] is Mycobacterium tuberculosis. Briefly: Antitubercular activity against Mycobacterium tuberculosis H37Rv at 250 ug/ml. In kind it is functional.
In series [3] the test system is Candida albicans. Briefly: Antimicrobial activity against Candida albicans MTCC 227 by broth microdilution method. In kind it is functional. The method, boiled down: (§1)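 Broth microdilution following NCCLS. Compounds were diluted in 2% DMSO in water. Fungi were grown in Sabouraud dextrose broth. Inoculum was set to 10⁸ CFU mL⁻¹ by turbidity. A primary serial-dilution screen was followed by a secondary set of lower dilutions for primary actives. Tubes were incubated at 37 °C, with growth noted at 24 and 48 h. MIC was the highest dilution preventing turbidity after spot subculture.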

Series [4] relates to Clostridium tetani. Put plainly: Antimicrobial activity against Clostridium tetani MTCC 449 by broth microdilution method. In kind it is functional.
The subject of series [5] is Salmonella typhi. Put plainly: Antimicrobial activity against Salmonella typhi MTCC 98 by broth microdilution method. In kind it is functional, Salmonella enterica subsp. enterica serovar Typhi. As to conditions: Salmonella enterica.
Series [6] concerns Streptococcus pneumoniae. Briefly: Antimicrobial activity against Streptococcus pneumoniae MTCC 1936 by broth microdilution method. In kind it is functional. Background: In broth dilution the organism is exposed to a series of concentrations in liquid medium.
Series [7] has as its system Escherichia coli. Put plainly: Antimicrobial activity against Escherichia coli MTCC 443 by broth microdilution method. In kind it is functional. The method, boiled down:
as §1

The test system of series [8] is Bacillus subtilis. Put plainly: Antimicrobial activity against Bacillus subtilis MTCC 441 by broth microdilution method. In kind it is functional. The procedure, abridged:
as §1

The test system of series [9] is Aspergillus fumigatus. Briefly: Antimicrobial activity against Aspergillus fumigatus MTCC 3008 by broth microdilution method. In kind it is functional. The method, boiled down: as §1
Series [10] in a line: Antioxidant activity assessed as ferric ion reducing activity using fe3+-TPTZ at 200 mg/ml measured as ascorbic acid per 100 g sample by FRAP assay. In kind it is physicochemical. The method, boiled down:
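FRAP assay, modified Benzie–Strain. Reagent combined TPTZ in 40 mM HCl, aqueous FeCl₃·6H₂O and acetate buffer at pH 3.6. Sample solution was mixed with 3 mL reagent and incubated 25 min at 37 °C. Fe(II)–TPTZ absorbance was read at 593 nm against an ascorbic acid standard. Results are given as ascorbic equivalents, mmol/100 g compound.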

Series [11] relates to Mycobacterium tuberculosis. Put plainly: Antitubercular activity against Mycobacterium tuberculosis H37Rv. In kind it is functional. The procedure, abridged:
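M. tuberculosis H37Rv was grown on Lowenstein–Jensen medium with compound at a single concentration of 250, and compared against control tubes of medium alone with the organism. Results are given as % inhibition, and the concentration giving complete inhibition of colonies was taken as the active concentration.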

On to `Cc1nn(-c2ccccc2)c(-n2ccnc2)c1-c1cc(-c2ccccc2)nc(N)c1C#N`, for which the MIC in series [1] stood at 250 µg/mL (≈ 599 µM); in [3], 1000 µg/mL (≈ 2400 µM); in series [4], 250 µg/mL (≈ 599 µM); in [5], 200 µg/mL (≈ 479 µM); in series [6], 250 µg/mL (≈ 599 µM); in [7], 250 µg/mL (≈ 599 µM). Further, the values for the MIC in [8] and in series [9] were 200 µg/mL (≈ 479 µM) and 1000 µg/mL (≈ 2400 µM), respectively. In series [2], this compound displayed an inhibition at 250 µg/mL of 25%. Besides, the Activity in [10] is reported as 427.08 mmol.

Regarding `Cc1nn(-c2ccccc2)c(-n2ccnc2)c1-c1cc(-c2ccc(F)cc2)nc(N)c1C#N`, the MIC was 200 µg/mL (≈ 459 µM) in [1]; 1000 µg/mL (≈ 2300 µM) in series [3]; 500 µg/mL (≈ 1150 µM) in series [4]; 500 µg/mL (≈ 1150 µM) in [5]; 200 µg/mL (≈ 459 µM) in series [6]; 500 µg/mL (≈ 1150 µM) in [7]. Also, the values for the MIC in series [8] and in [9] were 200 µg/mL (≈ 459 µM) and 1000 µg/mL (≈ 2300 µM), respectively. Also, the inhibition at 250 µg/mL in series [2] worked out at 15%. For the same compound, the Activity in series [10] was determined as 405.2 mmol.

With `COC1=CC(=O)C[C@@H](C)[C@]12Oc1c(Cl)c(OC)cc(OC)c1C2=O` [GRISEOFULVIN], the MIC in series [3] came out at 500 µg/mL (≈ 1420 µM); in series [9] it was 100 µg/mL (≈ 283 µM).

For `Cc1cn(-c2c(-c3cc(-c4ccc(Cl)cc4)nc(N)c3C#N)c(C)nn2-c2ccccc2)cn1`, the MIC was 250 µg/mL (≈ 537 µM) in series [1]; 1000 µg/mL (≈ 2150 µM) in series [3]; 500 µg/mL (≈ 1070 µM) in series [4]; 250 µg/mL (≈ 537 µM) in series [5]; 200 µg/mL (≈ 429 µM) in series [6]; 200 µg/mL (≈ 429 µM) in series [7]. Besides, the MIC in series [8] and in series [9] was 500 µg/mL (≈ 1070 µM) throughout. This compound also came in with an inhibition at 250 µg/mL in series [2] of 22%. The Activity in series [10] is listed as 404.8 mmol.

`CO[C@H]1/C=C/O[C@@]2(C)Oc3c(C)c(O)c4c(O)c(c(/C=N/N5CCN(C)CC5)c(O)c4c3C2=O)NC(=O)/C(C)=C\C=C\[C@H](C)[C@H](O)[C@@H](C)[C@@H](O)[C@@H](C)[C@H](OC(C)=O)[C@@H]1C` [RIFAMPIN] returned an inhibition at 250 µg/mL in series [2] of 98%. Inhibition of growth in series [11] (MIC) required 0.15 µg/mL (≈ 0.182 µM).

As to `Cc1cn(-c2c(-c3cc(-c4cc5ccccc5oc4=O)nc(N)c3C#N)c(C)nn2-c2ccccc2)cn1`, the MIC in series [3] came to 250 µg/mL (≈ 500 µM); in [6], 100 µg/mL (≈ 200 µM); in series [7], 250 µg/mL (≈ 500 µM); in series [8] it was 200 µg/mL (≈ 400 µM); in series [9] it was 500 µg/mL (≈ 1000 µM). Moreover, the Activity in series [10] was 433.44 mmol.

In the case of `CC1(C)S[C@@H]2[C@H](NC(=O)[C@H](N)c3ccccc3)C(=O)N2[C@H]1C(=O)O` [AMPICILLIN], the MIC in [1] is 100 µg/mL (≈ 286 µM); in series [4], 250 µg/mL (≈ 715 µM); in series [5], 100 µg/mL (≈ 286 µM); in [6] it was 100 µg/mL (≈ 286 µM); in series [7] it was 100 µg/mL (≈ 286 µM); in series [8], 250 µg/mL (≈ 715 µM).

In the case of `Cc1nn(-c2ccccc2)c(-n2ccnc2)c1-c1cc(-c2ccc(-c3ccccc3)cc2)nc(N)c1C#N`, the MIC in [1] came out at 500 µg/mL (≈ 1010 µM); in series [3], 500 µg/mL (≈ 1010 µM); in series [4], 250 µg/mL (≈ 507 µM); in series [5], 125 µg/mL (≈ 253 µM); in [6], 500 µg/mL (≈ 1010 µM); in series [7], 100 µg/mL (≈ 203 µM). Besides, the MIC in [8] and in series [9] was 500 µg/mL (≈ 1010 µM) each time. This compound gave an inhibition at 250 µg/mL in series [2] of 45%. Also, the Activity in [10] is listed as 497.1 mmol.

As for `Cc1cn(-c2c(-c3cc(-c4ccc(F)cc4)nc(N)c3C#N)c(C)nn2-c2ccccc2)cn1`, the MIC in series [1] was 100 µg/mL (≈ 222 µM); in series [3], above 1000 µg/mL; in [4], 250 µg/mL (≈ 556 µM); in series [5], 250 µg/mL (≈ 556 µM); in series [6], 100 µg/mL (≈ 222 µM); in series [7], 500 µg/mL (≈ 1110 µM). The MIC in [8] is 500 µg/mL (≈ 1110 µM); in series [9], 1000 µg/mL (≈ 2220 µM). Besides, the inhibition at 250 µg/mL in [2] amounted to 62%. For the same compound, the Activity in series [10] is listed as 392.66 mmol.

As to `Cc1nn(-c2ccccc2)c(-n2ccnc2)c1-c1cc(-c2ccc(Cl)cc2)nc(N)c1C#N`, the MIC in series [1] is 500 µg/mL (≈ 1110 µM); in series [3] it was 1000 µg/mL (≈ 2210 µM); in [4], 500 µg/mL (≈ 1110 µM); in series [5] it was 200 µg/mL (≈ 443 µM); in series [6], 100 µg/mL (≈ 221 µM); in series [7], 62.5 µg/mL (≈ 138 µM). Besides, the MIC in series [8] and in series [9] was 500 µg/mL (≈ 1110 µM) throughout. In addition, in series [2], 250 µg/mL produced 16% inhibition. The Activity in series [10] was 490.33 mmol.

Consider `Cc1cn(-c2c(C=O)c(C)nn2-c2ccccc2)cn1`, for which the MIC in series [1] came out at 250 µg/mL (≈ 939 µM); in series [3] it was 250 µg/mL (≈ 939 µM); in [4] it was 150 µg/mL (≈ 563 µM); in series [5], 200 µg/mL (≈ 751 µM); in [6] it was 500 µg/mL (≈ 1880 µM); in series [7], 250 µg/mL (≈ 939 µM). Moreover, the MIC is 100 µg/mL (≈ 376 µM) in series [8] and 500 µg/mL (≈ 1880 µM) in series [9]. Also, the inhibition at 250 µg/mL in series [2] came out at 65%. Further, the Activity in [10] turned out to be 213.24 mmol.

For orientation: MIC means the lowest concentration found to suppress growth. Read a low MIC as greater potency. For orientation: inhibition means how much of the control response was suppressed. Read a low inhibition as little suppression.
